The nature of series [1]: Inhibition of beta-lactamase VIM-2 (unknown origin) expressed in Escherichia coli LZ2310 assessed as potentiation of cefoxitin antibacterial activity by measuring cefoxitin induced diameter of inhibition zone at 80 uM incubated for 18 hrs by disk diffusion method (reference value: 14 mm). The essentials: (§1)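 Efflux-deficient E. coli LZ2310 (NorE, MdfA, AcrA knocked out) carrying pLB-II with the cloned MBL gene. Mueller-Hinton, CLSI disk diffusion; antibiotic disks (30 µg cefoxitin for VIM-2, 10 µg ampicillin for VIM-4, 30 µg ceftazidime for NDM-1/IMP-1) loaded with inhibitor in DMSO (≤15 µL). Zone diameter after 18 h, 35 ± 1 °C; DMSO and 220 µg EDTA controls. Triplicate.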
In general terms: Agar diffusion results depend on both activity and mobility in agar.

A short description of series [2]: Inhibition of beta-lactamase VIM2 (unknown origin) expressed in Escherichia coli BL21(DE3) using imipenem as substrate by measuring substrate hydrolysis at 200 uM by spectrophotometric analysis. The essentials: (§2)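 Purified enzyme (overproduced in E. coli BL21(DE3), pET-9a; ion-exchange and gel filtration), 1-70 nM final. Reporter substrate 150 μM imipenem, read at 300 nm, 30 °C, 50 mM HEPES pH 7.5. Single-point screen at 100 or 200 μM; Ki from v0/vi vs [I] (0.5–1,000 μM final) assuming competitive inhibition, or Dixon plot. Triplicate.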

The nature of series [3]: Inhibition of beta-lactamase NDM1 (unknown origin) expressed in Escherichia coli BL21(DE3) using cefotaxime/nitrocefin as substrate by measuring substrate hydrolysis by spectrophotometric analysis. The essentials: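 His-tagged enzyme from E. coli BL21(DE3) pET-15b, affinity-purified, 1-70 nM final. Reporter substrate 120 μM cefotaxime (260 nm) or 100 μM nitrocefin (482 nm), 30 °C, 50 mM HEPES pH 7.5. Inhibitor 0.5–1,000 μM final; competitive Ki from v0/vi vs [I] slope or Dixon plot. Triplicate.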

Series [4] has as its system Escherichia coli. The series can be described thus: Synergistic antibacterial activity against NDM-1 producing Escherichia coli assessed as MIC of imipenem at 32 ug/ml in presence of colistin by broth microdilution method. In kind it is functional. As to conditions: dose 32 µg/ml. Background: In broth dilution the organism is exposed to a series of concentrations in liquid medium.

The test system of series [5] is Escherichia coli. The series can be described thus: Synergistic antibacterial activity against NDM-1 producing Escherichia coli assessed ass MIC of ceftazidime/avibactam at 32 ug/ml in presence of colistin by broth microdilution method. It counts as functional. As to conditions: dose 32 µg/ml.
Series [6] relates to Escherichia coli. The series can be described thus: Synergistic antibacterial activity against NDM-1 producing Escherichia coli assessed as MIC of imipenem at 32 ug/ml by broth microdilution method. In kind it is functional. As to conditions: dose 32 µg/ml.
The subject of series [7] is HUVEC. Description: Cytotoxicity in human HUVEC cells assessed as reduction in cell viability upto 100 uM incubated for 72 hrs by MTT assay. In kind it is cell-based. Background: Formazan colour is commonly taken as a measure of viable cells.
The nature of series [8]: Inhibition of beta-lactamase IMP-1 (unknown origin) expressed in Escherichia coli BL21(DE3) using imipenem as substrate by measuring substrate hydrolysis at 200 uM by spectrophotometric analysis. A digest of the protocol:
as §2

For series [9], the system named is Escherichia coli. The series can be described thus: Synergistic antibacterial activity against NDM-1 producing Escherichia coli assessed as MIC of meropenem at 32 ug/ml by broth microdilution method. In kind it is functional. As to conditions: dose 32 µg/ml.
Series [10] relates to Escherichia coli. The series can be described thus: Synergistic antibacterial activity against NDM-1 producing Escherichia coli assessed as MIC of meropenem at 32 ug/ml in presence of colistin by broth microdilution method. It counts as functional. The conditions noted are these: dose 32 µg/ml. The essentials:
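Broth microdilution per CLSI in Mueller-Hinton broth against a multidrug-resistant NDM-1-producing E. coli clinical isolate (SI-001M), inoculum 5 × 10⁴ CFU/well. […] Run in triplicate.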

The subject of series [11] is HeLa. Description: Cytotoxicity in human HeLa cells assessed as reduction in cell viability upto 250 uM incubated for 72 hrs by MTT assay. It counts as cell-based.
A short description of series [12]: Inhibition of beta-lactamase NDM-1 (unknown origin) expressed in Escherichia coli LZ2310 assessed as potentiation of ceftazidime antibacterial activity by measuring ceftazidime induced diameter of inhibition zone at 80 uM incubated for 18 hrs by disk diffusion method (reference value: 15 mm). The essentials: as §1
Series [13] can be described thus: Inhibition of beta-lactamase L1 (unknown origin) expressed in Escherichia coli BL21(DE3) using nitrocefin as substrate by measuring substrate hydrolysis at 200 uM preincubated for 30 mins by spectrophotometric analysis.
A short description of series [14]: Inhibition of beta-lactamase L1 (unknown origin) expressed in Escherichia coli BL21(DE3) using nitrocefin as substrate by measuring substrate hydrolysis at 100 uM preincubated for 30 mins by spectrophotometric analysis. A digest of the protocol:
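Enzyme 0.2–0.8 nM in 25 mM HEPES pH 7.5 with 50 μM ZnCl2 final, pre-incubated 30 min at 21 °C with inhibitor (100 μM screen). Nitrocefin 100 μM final, read at 482 nm, 30 °C. Residual activity vs three uninhibited samples; Ki (1–100 μM inhibitor) from Hanes linearization, competitive model. Triplicate.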

Series [15] deals with Escherichia coli. The series can be described thus: Synergistic antibacterial activity against NDM-1 producing Escherichia coli assessed ass MIC of ceftazidime/avibactam at 32 ug/ml by broth microdilution method. It counts as functional. As to conditions: dose 32 µg/ml. The essentials:
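MIC of ceftazidime-avibactam (avibactam fixed at 4 µg/mL) by CLSI broth microdilution in Mueller-Hinton broth. Used the NDM-1-producing multidrug-resistant E. coli clinical isolate SI-001M at 5 × 10⁴ CFU/well, with and without inhibitor at a fixed 32 µg/ml. No colistin added. Triplicate determinations.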

The nature of series [16]: Inhibition of beta-lactamase IMP-1 (unknown origin) expressed in Escherichia coli BL21(DE3) using imipenem as substrate by measuring substrate hydrolysis at 100 uM by spectrophotometric analysis. The essentials:
as §2

The test system of series [17] is Escherichia coli. Description: Antibacterial activity against NDM-1 producing Escherichia coli in presence of colistin by broth microdilution method. In kind it is functional.
A short description of series [18]: Inhibition of beta-lactamase VIM2 (unknown origin) expressed in Escherichia coli BL21(DE3) using imipenem as substrate by measuring substrate hydrolysis at 100 uM by spectrophotometric analysis. A digest of the protocol:
as §2

Series [19] in a line: Inhibition of beta-lactamase VIM4 (unknown origin) expressed in Escherichia coli BL21(DE3) using imipenem as substrate by measuring substrate hydrolysis by spectrophotometric analysis. A digest of the protocol: as §2
The test system of series [20] is HeLa. The series can be described thus: Cytotoxicity in human HeLa cells assessed as cell lysis upto 250 uM incubated for 72 hrs by membrane integrity assay. It counts as cell-based.
Series [21] deals with Escherichia coli. Description: Synergistic antibacterial activity against NDM-1 producing Escherichia coli assessed as MIC of ceftazidime at 32 ug/ml by broth microdilution method. It counts as functional. The conditions noted are these: dose 32 µg/ml.
The test system of series [22] is Escherichia coli. The series can be described thus: Synergistic antibacterial activity against NDM-1 producing Escherichia coli assessed as MIC of ceftazidime at 32 ug/ml in presence of colistin by broth microdilution method. The conditions noted are these: dose 32 µg/ml. In kind it is functional.
Series [23] is described as follows: Inhibition of beta-lactamase VIM2 (unknown origin) expressed in Escherichia coli BL21(DE3) using imipenem as substrate by measuring substrate hydrolysis by spectrophotometric analysis. The essentials: as §2
The nature of series [24]: Inhibition of beta-lactamase VIM4 (unknown origin) expressed in Escherichia coli BL21(DE3) using imipenem as substrate by measuring substrate hydrolysis at 100 uM by spectrophotometric analysis. The essentials:
as §2

Series [25] can be described thus: Inhibition of beta-lactamase VIM-2 (unknown origin) expressed in Escherichia coli XL-1 assessed as potentiation of cefoxitin antibacterial activity by measuring cefoxitin induced diameter of inhibition zone at 80 uM incubated for 18 hrs by disk diffusion method (reference value: 8 mm). A digest of the protocol:
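Wild-type efflux E. coli XL-1 Blue transformed with pLB-II-VIM-2. Mueller-Hinton disk diffusion per CLSI, 30 µg cefoxitin disks loaded with inhibitor dissolved in DMSO (≤15 µL). Growth-inhibition zone measured after 18 h at 35 ± 1 °C; DMSO negative and 220 µg EDTA positive controls. Triplicate.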

The nature of series [26]: Inhibition of beta-lactamase CphA (unknown origin) expressed in Escherichia coli BL21(DE3) using imipenem as substrate by measuring substrate hydrolysis at 100 uM by spectrophotometric analysis. The essentials: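 Enzyme 0.2–0.8 nM in 15 mM cacodylate pH 6.5, no added zinc, pre-incubated 30 min at 21 °C with inhibitor (100 μM screen). Imipenem substrate added from 10 mM stock; hydrolysis at 300 nm, 30 °C. Residual activity vs three uninhibited samples; Ki (1–100 μM inhibitor) by Hanes linearization, competitive model. Triplicate.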

The nature of series [27]: Inhibition of beta-lactamase NDM1 (unknown origin) expressed in Escherichia coli BL21(DE3) using cefotaxime/nitrocefin as substrate by measuring substrate hydrolysis at 50 uM by spectrophotometric analysis.

The source made the active and inactive calls. No cut-off for these calls is given here. Where only a bound is given, the exact number is not on record here.

With `Oc1ccc(/C=N/n2c(-c3ccc(-c4ccccc4)cc3)n[nH]c2=S)c(O)c1`, the inhibition zone (IZ) in series [1] came out at 14 mm; in series [12], 15 mm. Also, the inhibition entry in series [2], in [8], in [13], in [14], in series [16] and in series [18] was “inactive” each time. Also, the Ki in series [3] is 1800 nM; in [19], 2000 nM. Moreover, the MIC was 4 µg/mL in [4]; 4 µg/mL in series [5]; 8 µg/mL in [6]; 16 µg/mL in series [9]; 8 µg/mL in series [10]; > 256 µg/mL in [15]. Also, the minimum inhibitory concentration (MIC) in [17], in [21] and in series [22] was > 256 µg/mL each time. Besides, the Activity entry in series [7], in [11] and in [20] was “Non-Toxic” each time.

Regarding `Cc1ccccc1-c1n[nH]c(=S)n1/N=C/c1cccc(O)c1O`, the affinity in series [23] corresponds to a Ki of 5200 nM. The inhibition in [24] was 65%; in series [26], 68%; in [14] it was 55%; in series [16], 63%; in [27] it was 39%. Besides, the figures for the inhibition zone (IZ) in [1] and in series [25] were 18 mm and 15 mm, respectively.

Usually inhibition stands for the drop in the measured response relative to a control, in per cent. The Ki is a dissociation constant, usually derived from enzyme kinetics or from competition with a known ligand. A higher Ki goes with lower affinity. Broadly, the MIC is the least concentration at which growth counts as inhibited.

The values are drawn from ChEMBL document CHEMBL4706580, “4-Amino-1,2,4-triazole-3-thione-derived Schiff bases as metallo-β-lactamase inhibitors” (Eur J Med Chem, 2020).
